SMILES strings stand for the structures. pIC50: −log10 of the molar value.

Broadly, the pIC50 is −log10 of the IC50, conventionally taken in molar units. A low value points to a high IC50. By inhibition is commonly meant the percentage by which the read-out fell short of the control. Higher therefore signals a response far below the control.

The target of assay [1] is Cyclin-dependent kinase 1/cyclin B (Homo sapiens, UniProt P06493). In words: Inhibitory activity against cyclin-dependent kinase 1-cyclin B. It counts as protein-complex assay. An outline of the steps:
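CDK1/cyclin B1 enzyme from starfish (Marthasterias glacialis) oocytes; kinase inhibition assayed by a method from earlier work.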

Assay [2] has as its target Cyclin-dependent kinase 1/cyclin B (starfish). In words: Inhibition of Cyclin-dependent kinase 1-cyclin B at 10 uM.
Assay [3] concerns the target T1, Cyclin-dependent kinase 2/cyclin A (Homo sapiens, UniProt P24941). The assay is described as follows: (§1) Inhibition of Cyclin-dependent kinase 2-Cyclin A3 at 10 uM. It counts as protein-complex assay. An outline of the steps:
(§2)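 Human CDK2/cyclin A kinase inhibition assay run by an earlier-published method. Solubility limited the highest concentration that could be tested to 10 µM.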

Assay [4] concerns the target Cyclin-dependent kinase 1/cyclin B (starfish). In words: Inhibition of Cyclin-dependent kinase 1-cyclin B at 100 uM.
The target in assay [5] is T1, Cyclin-dependent kinase 2/cyclin A. The assay is described as follows: Inhibition of Cyclin-dependent kinase 2-Cyclin A3 at 100 uM. It counts as protein-complex assay.
The target is the same in assay [6]. The assay is described as follows: Inhibition of cyclin-dependent kinase 2-cyclin A3 (CDK2). The class given is protein-complex assay.
Assay [7] deals with T2, Cyclin-dependent kinase 2/cyclin A (Homo sapiens) (UniProt P24941+P20248+P78396). The description is as §1. The class given is protein-complex assay. An outline of the steps: as §2
The subject of assay [8] is Cyclin-dependent kinase 1/cyclin B (starfish). In words: Inhibition of Cyclin-dependent kinase 1-cyclin B at 10 uM. As to conditions: Asteroidea.
Assay [9] addresses Cyclin-dependent kinase 1/cyclin B (Homo sapiens) (UniProt P06493+P14635+Q8WWL7+O95067). In words: Inhibition of cyclin-dependent kinase 1/Cyclin B at 10 uM. It counts as protein-complex assay. The settings on record: Marthasterias glacialis. An outline of the steps: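 Starfish (Marthasterias glacialis) oocyte CDK1/cyclin B1 kinase inhibition assay run by an earlier-published method. Solubility limited the highest concentration that could be tested to 10 µM.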

Assay [10] addresses T2, Cyclin-dependent kinase 2/cyclin A (Homo sapiens). In words: Inhibition of cyclin-dependent kinase 2/Cyclin A3 at 10 uM. It counts as protein-complex assay. In outline:
as §2

The compound `CN(C)S(=O)(=O)c1ccc(Nc2nc(OCC3CCCCC3)c3nc[nH]c3n2)cc1` had a negative logarithm of the IC50 (pIC50) in assay [1] of 7.11.

As to `COC(=O)c1ccc(Nc2nc(OCC3CCCCC3)c3nc[nH]c3n2)cc1`, the values for the pIC50 in [2] and in assay [3] were 4.18 and 4.60, respectively.

As for `COc1ccc(Oc2nc(OCC3CCCCC3)c3[nH]cnc3n2)cc1`, the pIC50 is 5.00 in assay [4] and 4.38 in assay [5]. `NS(=O)(=O)c1cccc(Nc2nc(OCC3CCCCC3)c3nc[nH]c3n2)c1`: in assay [1], the pIC50 is 6.62. The same measure, in the same setting: the same measure for `N#CCc1ccc(Nc2nc(OCC3CCCCC3)c3[nH]cnc3n2)cc1`: 6.52. On to `CNc1nc(OCC2CCCCC2)c2[nH]cnc2n1`, for which the negative logarithm of the IC50 (pIC50) in assay [6] is 5.30; in [1] it was 5.28. `COc1ccc(Nc2nc(OCC3CCCCC3)c3[nH]cnc3n2)cc1` gave a pIC50 in assay [1] of 6.10. For the compound `Fc1nc(OCC2CCCCC2)c2[nH]cnc2n1`, the inhibition in [7] worked out at 4%; in assay [8], 7%. `Clc1cc(Cl)cc(Nc2nc(OCC3CCCCC3)c3[nH]cnc3n2)c1`: the negative-log IC50 (pIC50) was 4.92 in assay [6] and 4.89 in [1]. As for `CC(C)[C@@H](CO)Nc1nc(OCC2CCCCC2)c2[nH]cnc2n1`, the values for the inhibition in assay [7] and in assay [8] were 19% and 1%, respectively. Consider `c1ccc(Nc2nc(OCC3CCCCC3)c3nc[nH]c3n2)cc1`, for which, in assay [1], the negative logarithm of the IC50 (pIC50) was 5.80. In the case of `OCCNc1nc(OCC2CCCCC2)c2[nH]cnc2n1`, the pIC50 was 5.55 in assay [6] and 5.49 in assay [1].

`CN(C)C(=O)c1ccc(Nc2nc(OCC3CCCCC3)c3[nH]cnc3n2)cc1` had a pIC50 in [1] of 6.22. Take `c1csc(CNc2nc(OCC3CCCCC3)c3[nH]cnc3n2)c1`: the negative logarithm of the IC50 (pIC50) was 5.77 in assay [6] and 6.15 in assay [1]. `Brc1cccc(Nc2nc(OCC3CCCCC3)c3[nH]cnc3n2)c1` showed a pIC50 in assay [1] of 5.28. `NS(=O)(=O)c1ccc(NNc2nc(OCC3CCCCC3)c3[nH]cnc3n2)cc1`: the pIC50 was 5.37 in [6] and 5.05 in assay [1].

`CCc1cccc(Nc2nc(OCC3CCCCC3)c3[nH]cnc3n2)c1`: the results for the inhibition in assay [9] and in [7] were 32% and 37%, respectively. Besides, the figures for the negative-log IC50 (pIC50) in [6] and in [1] were 4.28 and 4.43, respectively.

For the compound `COc1cc(Nc2nc(OCC3CCCCC3)c3[nH]cnc3n2)ccc1S(N)(=O)=O`, the pIC50 in assay [1] was 6.99. `CC(C)Nc1nc(OCC2CCCCC2)c2[nH]cnc2n1`: the values for the negative-log IC50 (pIC50) in assay [6] and in assay [1] were 5.92 and 5.70, respectively.

On to `O=C(O)c1ccc(Nc2nc(OCC3CCCCC3)c3nc[nH]c3n2)cc1`, for which the pIC50 was 6.10 in [6] and 6.00 in [1]. In the case of `Fc1cccc(Nc2nc(OCC3CCCCC3)c3[nH]cnc3n2)c1`, the results for the inhibition in [7] and in assay [8] were 62% and 69%, respectively. `NS(=O)(=O)c1ccc(CNc2nc(OCC3CCCCC3)c3[nH]cnc3n2)s1`: the pIC50 in assay [6] is 5.30; in [1] it was 5.24.

As to `CNS(=O)(=O)c1ccc(Nc2nc(OCC3CCCCC3)c3nc[nH]c3n2)cc1`, the negative-log IC50 (pIC50) in [1] was 8.05.

Regarding `CN(C)c1nc(OCC2CCCCC2)c2[nH]cnc2n1`, the inhibition in assay [7] came out at 31%; in assay [8] it was 27%. The corresponding values for `CC[C@H](CO)Nc1nc(OCC2CCCCC2)c2[nH]cnc2n1` are 62% and 43%.

`COc1cccc(Nc2nc(OCC3CCCCC3)c3[nH]cnc3n2)c1`: the pIC50 in [1] is 5.66. For the compound `Clc1nc(OCC2CCCCC2)c2[nH]cnc2n1`, the inhibition in assay [7] is 5%; in assay [8] it was 6%. Regarding `CSc1cccc(Nc2nc(OCC3CCCCC3)c3nc[nH]c3n2)c1`, in assay [1], the negative-log IC50 (pIC50) was 5.62.

For `CC[C@@H](CO)Nc1nc(OCC2CCCCC2)c2[nH]cnc2n1`, the inhibition in assay [7] is 52%; in assay [8], 29%.

As for `CCNc1nc(OCC2CCCCC2)c2[nH]cnc2n1`, the pIC50 was 5.55 in [6] and 5.48 in [1]. As to `C[S+]([O-])c1ccc(Nc2nc(OCC3CCCCC3)c3[nH]cnc3n2)cc1` (stereo unspecified), the negative-log IC50 (pIC50) in assay [1] was 6.70.

Take `NC(=O)Cc1ccc(Nc2nc(OCC3CCCCC3)c3nc[nH]c3n2)cc1`: the pIC50 in [6] was 6.89; in [1], 6.85.

For the compound `CC(C)[C@H](CO)Nc1nc(OCC2CCCCC2)c2[nH]cnc2n1`, the inhibition in assay [10] came to 20%; in assay [8] it was 2%.

On to `Fc1ccc(Nc2nc(OCC3CCCCC3)c3[nH]cnc3n2)cc1Cl`, for which the inhibition was determined as 68% in assay [7] and 73% in assay [8]. In the case of `CC(=O)c1ccc(Nc2nc(OCC3CCCCC3)c3[nH]cnc3n2)cc1`, in [1], the negative-log IC50 (pIC50) was 6.30. As for `CSc1ccc(Nc2nc(OCC3CCCCC3)c3[nH]cnc3n2)cc1`, the inhibition in assay [7] was determined as 18%; in [8], 10%. For the compound `OCc1cccc(Nc2nc(OCC3CCCCC3)c3[nH]cnc3n2)c1`, the pIC50 in [1] was 6.52. On to `Fc1ccc(Nc2nc(OCC3CCCCC3)c3[nH]cnc3n2)cc1`, for which the inhibition in [7] worked out at 27%; in [8], 20%. For the compound `CNC(=O)c1ccc(Nc2nc(OCC3CCCCC3)c3nc[nH]c3n2)cc1`, the negative-log IC50 (pIC50) in assay [6] is 6.70; in assay [1] it was 6.40.

These data come from ChEMBL document CHEMBL1138832, “N2-substituted O6-cyclohexylmethylguanine derivatives: potent inhibitors of cyclin-dependent kinases 1 and 2” (J Med Chem, 2004).
